This is an account of results in ChEMBL document CHEMBL3860039, “Structure-Activity Relationship and Signaling of New Chimeric CXCR4 Agonists” (J Med Chem, 2016).

SMILES strings stand for the structures.

What all share (type): cell-based
Assay [1] has as its target T1, C-X-C chemokine receptor type 4 (Homo sapiens, UniProt P61073). The experiment in a line: Displacement of [125I]-CXCL12 from HA-tagged human recombinant CXCR4 expressed in HEK293 cells incubated for 1 hr by gamma-radiation counting analysis.
Assay [2] concerns the target T1, C-X-C chemokine receptor type 4. The experiment in a line: Agonist activity at HA-tagged human CXCR4 receptor expressed in HEK293 cells co-transfected with Galphai1-91-RlucII, Gbeta1, and GFP10-G-gamma1 incubated for 7 mins by Galpha1 protein activation-based BRET assay. The method, boiled down: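 HEK293 cells (3 × 10^6 per 100 mm dish) co-transfected via polyethylenimine with HA-hCXCR4 plus Gαi1-91-RlucII, Gβ1, GFP10-Gγ1; replated at 24 h, 100 000 cells/well. At 48 h, washed in HBSS/0.1% BSA, exposed to ligand 10−12 to 10−5 M for 7 min, then coelenterazine-400A 5 μM final; BRET2 515/400 nm ratio. EC50 (Gαi dissociation) and Emax from three experiments in triplicate.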
Background: BRET reads energy transfer from a luciferase to a nearby fluorophore.

The target is the same in assay [3]. In words: Agonist activity at CXCR4 in human REH cells assessed as induction of chemotaxis incubated for 3 hrs by transwell migration assay. Put shortly: (§1)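 REH acute lymphoblastic B-cell leukaemia cells washed in RPMI; 100 000 cells in RPMI + 0.2% BSA seeded on top of 5 μm pore polycarbonate transwell, peptide dilutions in same medium in bottom chamber; 3 h, 37 °C, 5% CO2. Migrated cells in lower chamber counted by automated counter, expressed as % of seeded cells; peak = concentration giving maximal migration. Three experiments in triplicate.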

For assay [4] the target is unchanged. The experiment in a line: Agonist activity at CXCR4 in human REH cells assessed as optimal concentration causing maximum induction of chemotaxis incubated for 3 hrs by transwell migration assay. Put shortly: as §1

T1 sequence (P61073 whole entry): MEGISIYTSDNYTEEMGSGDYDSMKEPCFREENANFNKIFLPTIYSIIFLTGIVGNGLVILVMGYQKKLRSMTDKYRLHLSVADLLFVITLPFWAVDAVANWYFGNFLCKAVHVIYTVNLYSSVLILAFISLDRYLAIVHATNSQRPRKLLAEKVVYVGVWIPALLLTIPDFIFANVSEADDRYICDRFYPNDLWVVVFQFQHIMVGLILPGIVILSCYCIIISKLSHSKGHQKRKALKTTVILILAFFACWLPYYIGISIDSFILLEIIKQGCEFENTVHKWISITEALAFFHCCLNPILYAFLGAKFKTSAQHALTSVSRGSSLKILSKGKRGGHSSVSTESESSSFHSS

Consider `CC(C)C[C@H](NC(=O)[C@H](CO)NC(=O)[C@@H](NC(=O)[C@@H]1CCCN1C(=O)[C@@H](N)CCCCN)C(C)C)C(=O)N[C@@H](CO)C(=O)N[C@@H](Cc1ccc(O)cc1)C(=O)N[C@@H](C)C(=O)N[C@@H](CO)C(=O)N[C@@H](C)C(=O)NCCCC[C@H](NC(=O)[C@@H]1CSSC[C@H](NC(=O)[C@H](Cc2ccc3ccccc3c2)NC(=O)[C@H](CCCNC(=N)N)NC(=O)[C@@H](N)CCCNC(=N)N)C(=O)N[C@@H](Cc2ccc(O)cc2)C(=O)N[C@@H](CCCNC(=N)N)C(=O)N[C@@H](CCCCN)C(=O)N[C@H](CCCCN)C(=O)N2CCC[C@H]2C(=O)N[C@@H](Cc2ccc(O)cc2)C(=O)N[C@@H](CCCNC(=N)N)C(=O)N[C@@H](CCCNC(=N)N)C(=O)N1)C(=O)O`, for which the IC50 (usually the concentration needed to halve the response being measured) in assay [1] is 300 nM. Moreover, in assay [2], the response was half-maximal at 40 nM (EC50) and the Emax (usually the maximal effect, on the per cent scale that the assay sets) came to 25%. In addition, the %max in assay [3] was found to be 16%. In addition, the Activity in assay [4] turned out to be 10000 nM.
On the same counts, the results for `CC(C)C[C@H](NC(=O)[C@H](CO)NC(=O)[C@@H](NC(=O)[C@@H]1CCCN1C(=O)[C@@H](N)CCCCN)C(C)C)C(=O)N[C@@H](CO)C(=O)N[C@@H](Cc1ccc(O)cc1)C(=O)N[C@@H](CCCNC(=N)N)C(=O)N[C@@H](CO)C(=O)N[C@@H](C)C(=O)NCCCC[C@H](NC(=O)[C@@H]1CSSC[C@H](NC(=O)[C@H](Cc2ccc3ccccc3c2)NC(=O)[C@H](CCCNC(=N)N)NC(=O)[C@@H](N)CCCNC(=N)N)C(=O)N[C@@H](Cc2ccc(O)cc2)C(=O)N[C@@H](CCCNC(=N)N)C(=O)N[C@@H](CCCCN)C(=O)N[C@H](CCCCN)C(=O)N2CCC[C@H]2C(=O)N[C@@H](Cc2ccc(O)cc2)C(=O)N[C@@H](CCCNC(=N)N)C(=O)N[C@@H](CCCNC(=N)N)C(=O)N1)C(=O)O` are 84 nM, 58 nM, 55%, 45% and 10 nM.
As to `CC(C)C[C@H](NC(=O)[C@H](CO)NC(=O)[C@@H](NC(=O)[C@@H]1CCCN1C(=O)[C@@H](N)CCCCN)C(C)C)C(=O)N[C@@H](CO)C(=O)N[C@@H](Cc1ccc(I)cc1)C(=O)N[C@@H](CCCNC(=N)N)C(=O)N[C@@H](CO)C(=O)N[C@@H](C)C(=O)NCCCC[C@H](NC(=O)[C@@H]1CSSC[C@H](NC(=O)[C@H](Cc2ccc3ccccc3c2)NC(=O)[C@H](CCCNC(=N)N)NC(=O)[C@@H](N)CCCNC(=N)N)C(=O)N[C@@H](Cc2ccc(O)cc2)C(=O)N[C@@H](CCCNC(=N)N)C(=O)N[C@@H](CCCCN)C(=O)N[C@H](CCCCN)C(=O)N2CCC[C@H]2C(=O)N[C@@H](Cc2ccc(O)cc2)C(=O)N[C@@H](CCCNC(=N)N)C(=O)N[C@@H](CCCNC(=N)N)C(=O)N1)C(=O)O`, the IC50 in assay [1] is 73 nM. In addition, in assay [2], a half-maximal effect (EC50) was put at 94 nM and the Emax amounted to 59%. In addition, the %max in assay [3] was 51%. For the same compound, the Activity in assay [4] stood at 100 nM.
With `CC(C)C[C@H](NC(=O)[C@H](CO)NC(=O)[C@H](Cc1ccc(C(=O)c2ccccc2)cc1)NC(=O)[C@@H]1CCCN1C(=O)[C@@H](N)CCCCN)C(=O)N[C@@H](CO)C(=O)N[C@@H](Cc1ccc(O)cc1)C(=O)NCCOCCOCCOCCC(=O)NCCCC[C@H](NC(=O)[C@@H]1CSSC[C@H](NC(=O)[C@H](Cc2ccc3ccccc3c2)NC(=O)[C@H](CCCNC(=N)N)NC(=O)[C@@H](N)CCCNC(=N)N)C(=O)N[C@@H](Cc2ccc(O)cc2)C(=O)N[C@@H](CCCNC(=N)N)C(=O)N[C@@H](CCCCN)C(=O)N[C@H](CCCCN)C(=O)N2CCC[C@H]2C(=O)N[C@@H](Cc2ccc(O)cc2)C(=O)N[C@@H](CCCNC(=N)N)C(=O)N[C@@H](CCCNC(=N)N)C(=O)N1)C(=O)O`, the IC50 in assay [1] was 112 nM. Besides, in assay [2], the EC50 (commonly the concentration giving half of the maximal effect) came to 207 nM and the Emax was 75%. In addition, in assay [3], the %max came to 40%. Also, in assay [4], the Activity is 100 nM.
For `CC(C)C[C@H](NC(=O)[C@H](CO)NC(=O)[C@@H](NC(=O)[C@@H]1CCCN1C(=O)[C@@H](N)CCCCN)C(C)C)C(=O)N[C@@H](C)C(=O)N[C@@H](Cc1ccc(O)cc1)C(=O)N[C@@H](CCCNC(=N)N)C(=O)N[C@@H](CO)C(=O)N[C@@H](C)C(=O)NCCCC[C@H](NC(=O)[C@@H]1CSSC[C@H](NC(=O)[C@H](Cc2ccc3ccccc3c2)NC(=O)[C@H](CCCNC(=N)N)NC(=O)[C@@H](N)CCCNC(=N)N)C(=O)N[C@@H](Cc2ccc(O)cc2)C(=O)N[C@@H](CCCNC(=N)N)C(=O)N[C@@H](CCCCN)C(=O)N[C@H](CCCCN)C(=O)N2CCC[C@H]2C(=O)N[C@@H](Cc2ccc(O)cc2)C(=O)N[C@@H](CCCNC(=N)N)C(=O)N[C@@H](CCCNC(=N)N)C(=O)N1)C(=O)O` the same measures were 368 nM, 144 nM, 19%, 11.4% and 10000 nM.
As for `CC(C)C[C@H](NC(=O)[C@H](CO)NC(=O)[C@H](Cc1ccc(C(=O)c2ccccc2)cc1)NC(=O)[C@@H]1CCCN1C(=O)[C@@H](N)CCCCN)C(=O)N[C@@H](CO)C(=O)N[C@@H](Cc1ccc(O)cc1)C(=O)N[C@@H](CCCNC(=N)N)C(=O)N[C@@H](CO)C(=O)N[C@@H](C)C(=O)NCCCC[C@H](NC(=O)[C@@H]1CSSC[C@H](NC(=O)[C@H](Cc2ccc3ccccc3c2)NC(=O)[C@H](CCCNC(=N)N)NC(=O)[C@@H](N)CCCNC(=N)N)C(=O)N[C@@H](Cc2ccc(O)cc2)C(=O)N[C@@H](CCCNC(=N)N)C(=O)N[C@@H](CCCCN)C(=O)N[C@H](CCCCN)C(=O)N2CCC[C@H]2C(=O)N[C@@H](Cc2ccc(O)cc2)C(=O)N[C@@H](CCCNC(=N)N)C(=O)N[C@@H](CCCNC(=N)N)C(=O)N1)C(=O)O`, the IC50 in assay [1] turned out to be 59 nM. In assay [2], the EC50 amounted to 52 nM and the Emax was found to be 75%. The %max in assay [3] stood at 72%. Moreover, the Activity in assay [4] worked out at 10 nM.
For `CC(C)C[C@H](NC(=O)[C@H](C)NC(=O)[C@@H](NC(=O)[C@@H]1CCCN1C(=O)[C@@H](N)CCCCN)C(C)C)C(=O)N[C@@H](CO)C(=O)N[C@@H](Cc1ccc(O)cc1)C(=O)N[C@@H](CCCNC(=N)N)C(=O)N[C@@H](CO)C(=O)N[C@@H](C)C(=O)NCCCC[C@H](NC(=O)[C@@H]1CSSC[C@H](NC(=O)[C@H](Cc2ccc3ccccc3c2)NC(=O)[C@H](CCCNC(=N)N)NC(=O)[C@@H](N)CCCNC(=N)N)C(=O)N[C@@H](Cc2ccc(O)cc2)C(=O)N[C@@H](CCCNC(=N)N)C(=O)N[C@@H](CCCCN)C(=O)N[C@H](CCCCN)C(=O)N2CCC[C@H]2C(=O)N[C@@H](Cc2ccc(O)cc2)C(=O)N[C@@H](CCCNC(=N)N)C(=O)N[C@@H](CCCNC(=N)N)C(=O)N1)C(=O)O` the same measures were 25 nM, 56 nM, 81%, 50% and 10 nM.
On the same counts, the results for `CC(C)C[C@H](NC(=O)[C@H](CO)NC(=O)[C@@H](NC(=O)[C@@H]1CCCN1C(=O)[C@@H](N)CCCCN)C(C)C)C(=O)N[C@@H](CO)C(=O)N[C@@H](Cc1ccc([N+](=O)[O-])cc1)C(=O)N[C@@H](CCCNC(=N)N)C(=O)N[C@@H](CO)C(=O)N[C@@H](C)C(=O)NCCCC[C@H](NC(=O)[C@@H]1CSSC[C@H](NC(=O)[C@H](Cc2ccc3ccccc3c2)NC(=O)[C@H](CCCNC(=N)N)NC(=O)[C@@H](N)CCCNC(=N)N)C(=O)N[C@@H](Cc2ccc(O)cc2)C(=O)N[C@@H](CCCNC(=N)N)C(=O)N[C@@H](CCCCN)C(=O)N[C@H](CCCCN)C(=O)N2CCC[C@H]2C(=O)N[C@@H](Cc2ccc(O)cc2)C(=O)N[C@@H](CCCNC(=N)N)C(=O)N[C@@H](CCCNC(=N)N)C(=O)N1)C(=O)O` are 109 nM, 62 nM, 73%, 48% and 10 nM.
On the same counts, the results for `CC(C)C[C@H](NC(=O)[C@H](CO)NC(=O)[C@H](Cc1cc2cccc3ccc4cccc1c4c32)NC(=O)[C@@H]1CCCN1C(=O)[C@@H](N)CCCCN)C(=O)N[C@@H](CO)C(=O)N[C@@H](Cc1ccc(O)cc1)C(=O)N[C@@H](CCCNC(=N)N)C(=O)N[C@@H](CO)C(=O)N[C@@H](C)C(=O)NCCCC[C@H](NC(=O)[C@@H]1CSSC[C@H](NC(=O)[C@H](Cc2ccc3ccccc3c2)NC(=O)[C@H](CCCNC(=N)N)NC(=O)[C@@H](N)CCCNC(=N)N)C(=O)N[C@@H](Cc2ccc(O)cc2)C(=O)N[C@@H](CCCNC(=N)N)C(=O)N[C@@H](CCCCN)C(=O)N[C@H](CCCCN)C(=O)N2CCC[C@H]2C(=O)N[C@@H](Cc2ccc(O)cc2)C(=O)N[C@@H](CCCNC(=N)N)C(=O)N[C@@H](CCCNC(=N)N)C(=O)N1)C(=O)O` are 90 nM, 74 nM, 47%, 45% and 100 nM.
`CC(C)C[C@H](NC(=O)[C@H](CO)NC(=O)[C@H](Cc1ccc2ccccc2c1)NC(=O)[C@@H]1CCCN1C(=O)[C@@H](N)CCCCN)C(=O)N[C@@H](CO)C(=O)N[C@@H](Cc1ccc(O)cc1)C(=O)N[C@@H](CCCNC(=N)N)C(=O)N[C@@H](CO)C(=O)N[C@@H](C)C(=O)NCCCC[C@H](NC(=O)[C@@H]1CSSC[C@H](NC(=O)[C@H](Cc2ccc3ccccc3c2)NC(=O)[C@H](CCCNC(=N)N)NC(=O)[C@@H](N)CCCNC(=N)N)C(=O)N[C@@H](Cc2ccc(O)cc2)C(=O)N[C@@H](CCCNC(=N)N)C(=O)N[C@@H](CCCCN)C(=O)N[C@H](CCCCN)C(=O)N2CCC[C@H]2C(=O)N[C@@H](Cc2ccc(O)cc2)C(=O)N[C@@H](CCCNC(=N)N)C(=O)N[C@@H](CCCNC(=N)N)C(=O)N1)C(=O)O`: the IC50 in assay [1] was 64 nM. In assay [2], this compound registered an EC50 of 152 nM and an Emax of 43%. For the same compound, the %max in assay [3] was found to be 47%. For the same compound, the Activity in assay [4] was found to be 10 nM.
